Article PMC3544189 (ACS medicinal chemistry letters, 2012)
Entries after “also recorded” stand apart in the source; their conditions may differ.

What was measured:
proteasome [1] = details: cited from earlier work
[2] = system: chymotrypsin-like activity of human 20S proteasome; assay type: biochemical; details: for Proteasome activation (in words): chymotrypsin-like activity, absence of PA28
Summary of the method: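 Without PA28, proteasome was exposed to test compound. Chymotrypsin-like activity was followed by cleavage of the fluorogenic substrate Suc-LLVY-AMC, read in relative fluorescence units against a proteasome-plus-substrate background. EC50 was the concentration raising activity to 50% of its maximum level. Values are mean ± SD of three independent experiments.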

proteasome [3] = details: cited from earlier work; remark: listed apart in the source
[4] = biological target: PA28-activated proteasome; experiment: Inhibition of PA28-activated proteasome by Aβ1-42; assay type: biochemical; details: PA28 1.8 μg/ml
[5] = system: chymotrypsin-like proteasome activity (20S proteasome + PA28); experiment: Inhibition of chymotrypsin-like proteasome activity in the presence of PA28; assay type: biochemical, human
Summary of the method: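 The proteasome was activated by the cellular activator PA28 and then exposed to test compound. Chymotrypsin-like activity was read by Suc-LLVY-AMC fluorescence, with proteasome plus substrate as background. IC50 was the concentration inhibiting PA28-present chymotrypsin-like activity by 50%. Values are mean ± SD of three independent experiments.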

[6] = system: PA28-activated proteasome inhibited by Aβ1-42; experiment: Antagonism of Aβ1-42 inhibition of PA28-activated proteasome by compound 2; assay type: biochemical; details: compound 2 at 14, 28, 56 μM; Aβ1-42 10 μg/ml; PA28 1.8 μg/ml
proteasome [7] = details: cited from earlier work; remark: listed apart in the source

Compound | Proteasome activation (in words) [2] | Proteasome inhibition (in words) [5] | also measured
polylysine | – | – | Concentration reported for proteasome activation (proteasome [1]): 1 mg/mL
COC(=O)CC[C@@H](C)[C@H]1CC[C@H]2[C@@H]3CC[C@@H]4C[C@H](NC(=O)CCCCCC(=O)O)CC[C@]4(C)[C@H]3CC[C@]12C [Compound 6] | – | – | Increase of proteasome activation activity relative to compound 2 ([2]; C3 amide versus C3 ester): approximately two-fold
CCCCCCCCCCCCOS(=O)(=O)[O-].[Na+] [SDS] | – | – | Concentration reported for proteasome activation (proteasome [1]): 0.05%
CN(C)c1ccc2nc3ccc(=[N+](C)C)cc-3sc2c1 [methylene blue] | – | – | Enhancement of proteasome activity (in words) (proteasome [3]): slightly enhance proteasome activity
Aβ1-42: amyloid beta peptide 1-42, the likely pathogenic form of Aβ | – | – | Inhibition of PA28-activated proteasome (in words) [4]: inhibited the proteasome in a dose dependent manner
CCOC(=O)CC[C@@H](C)[C@H]1CC[C@H]2[C@@H]3CC[C@@H]4C[C@H](OC(=O)CCCCCC(=O)O)CC[C@]4(C)[C@H]3CC[C@]12C [Compound 3] | completely abrogated the proteasome activation activity | – | –
C[C@H](CCC(=O)O)[C@H]1CC[C@H]2[C@@H]3CC[C@@H]4C[C@H](O)CC[C@]4(C)[C@H]3CC[C@]12C [Lithocholic acid, lithocholic acid, reference compound] | did not activate the proteasome | weak proteasome inhibitor | –
COC(=O)CC[C@@H](C)[C@H]1CC[C@H]2[C@@H]3CC[C@@H]4C[C@@H](NC(=O)CCCCCC(=O)O)CC[C@]4(C)[C@H]3CC[C@]12C [Compound 7] | did not activate the proteasome | inhibited the proteasome | –
CNC(=O)CC[C@@H](C)[C@H]1CC[C@H]2[C@@H]3CC[C@@H]4C[C@H](OC(=O)CCCCCC(=O)O)CC[C@]4(C)[C@H]3CC[C@]12C [Compound 4] | completely abrogated the proteasome activation activity | – | –
COC(=O)CC[C@@H](C)[C@H]1CC[C@H]2[C@@H]3CC[C@@H]4C[C@@H](OC(=O)CCCCCC(=O)O)CC[C@]4(C)[C@H]3CC[C@]12C [Compound 5] | did not activate the proteasome | inhibited the proteasome | –
COC(=O)CC[C@@H](C)[C@H]1CC[C@H]2[C@@H]3CC[C@@H]4C[C@@H](N)CC[C@]4(C)[C@H]3CC[C@]12C [Compound 9, 3-β-amino-lithocholic acid methyl ester] | did not activate the proteasome | inhibited the proteasome | –
C/C=C1/[C@H](O[C@@H]2O[C@H](CO)[C@@H](O)[C@H](O)[C@H]2O)OC=C(C(=O)OC)[C@H]1CC(=O)OCCc1ccc(O)c(O)c1 [Oleuropein, reference compound] | did not show any significant activity; also recorded: did not activate the proteasome | – | Proteasome activation over background proteasome activity (proteasome [1]; absence of cellular proteasome activators): approximately 1.5 fold; Concentration reported to enhance proteasome activities in vitro (proteasome [1]): 0.5 µg/mL
COC(=O)CC[C@@H](C)[C@H]1CC[C@H]2[C@@H]3CC[C@@H]4C[C@H](OC(=O)CCCCCC(=O)O)CC[C@]4(C)[C@H]3CC[C@]12C [Compound 2, 3α-O-pimeloyl-lithocholic acid methyl ester] | active in proteasome activation | – | Antagonism of Aβ1-42-mediated proteasome inhibition (in words) [6]: antagonized the Aβ1-42-mediated proteasome inhibition in a dose dependent manner; also recorded: potently antagonized; also recorded: completely reverse; Proteasome inhibition in previous study (in words) (proteasome [7]): inactive in proteasome inhibition
